In assay [1] the test system is Streptococcus agalactiae. As to the kind of experiment: Antibacterial activity against Streptococcus agalactiae ATCC 12386 by broth microdilution method. The class given is functional. The gist of the method:
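MIC was found by EUCAST broth microdilution in duplicate over 12.5–125 μM, using compounds from 10 mM stocks in 20% DMSO diluted in water. OD600 was plotted as a concentration-effect curve, and MIC was taken as the concentration giving an OD600 of 0.05. Gentamycin at 0.03–32 μg/mL served as the positive control.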
(In general: Dilution methods test growth across graded concentrations, often in twofold steps.)

The next assay relates to Enterococcus faecalis. As to the kind of experiment: Antibacterial activity against Enterococcus faecalis ATCC 29122 assessed as inhibition of bacterial growth at 100 uM by broth microdilution method. The class given is functional, organism-based. The gist of the method: (§1)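 Broth microdilution per EUCAST, run in duplicate, for two independent experiments. Pure compounds came from 10 mM stocks in 20% DMSO, diluted with water, and were tested at a final 100 μM for growth inhibition. Controls were gentamycin at 0.03–32 μg/mL (positive) and 0.25% DMSO with growth medium (negative).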

In another assay the test system is Staphylococcus aureus. Nature of the assay: Antibacterial activity against Staphylococcus aureus ATCC 25923 assessed as inhibition of bacterial growth at 100 uM by broth microdilution method. The class given is functional, organism-based. The method in brief:
as §1

The next assay relates to Escherichia coli. As to the kind of experiment: Antibacterial activity against Escherichia coli ATCC 25922 assessed as inhibition of bacterial growth at 100 uM by broth microdilution method. The class given is functional, organism-based. The gist of the method: as §1
A further assay concerns Pseudomonas aeruginosa. Nature of the assay: Antibacterial activity against Pseudomonas aeruginosa ATCC 27853 assessed as inhibition of bacterial growth at 100 uM by broth microdilution method. The class given is functional, organism-based. The gist of the method: as §1
In assay [2] the test system is Streptococcus agalactiae. As to the kind of experiment: Antibacterial activity against Streptococcus agalactiae ATCC 12386 assessed as inhibition of bacterial growth at 100 uM by broth microdilution method.
Assay [3] has as its system Streptococcus agalactiae. Nature of the assay: Antibacterial activity against Streptococcus agalactiae ATCC 12386 assessed as inhibition of bacterial growth at 100 uM by broth microdilution method. The class given is functional, organism-based. The gist of the method:
as §1

Molecules are shown by their SMILES. Values after ≈ are worked out from the molar mass of the structure shown. Active and inactive are the calls of the source. No cut-off for these calls is given here.

The MIC is the lowest concentration that inhibits growth of the organism.

On to `C/C(=C\CC[C@H](C)[C@H]1CC[C@]2(C)C[C@H]3C4=C(CC[C@@H]12)C(=O)N(CCO)[C@@H]4C[C@@]3(C)O)C(=O)O`, for which the outcome in the assay on Streptococcus agalactiae [1], with Enterococcus faecalis, in the assay on Staphylococcus aureus, with Escherichia coli and with Pseudomonas aeruginosa was inactive.
For the molecule `CC(CCC[C@H](C)[C@H]1CC[C@]2(C)C[C@H]3C4=C(CC[C@@H]12)C(=O)N(CCO)[C@@H]4C[C@@]3(C)O)COC=O` (stereo partly specified), the result with Streptococcus agalactiae [2] and in the assay with Streptococcus agalactiae [3] was Active. The same molecule displayed a minimum inhibitory concentration (MIC) against Streptococcus agalactiae [1] of 86 µM (≈ 40.9 µg/mL). The result with Enterococcus faecalis, with Staphylococcus aureus, in the assay with Escherichia coli and in the assay with Pseudomonas aeruginosa was inactive.
In turn, `CC(C)=CCC[C@H](C)[C@H]1CC[C@]2(C)C[C@H]3C4=C(CC[C@@H]12)C(=O)N(CCO)[C@@H]4C[C@@]3(C)O` came in with an MIC against Streptococcus agalactiae [1] of 64 µM (≈ 27.5 µg/mL). Also, the result in the assay on Streptococcus agalactiae [3] was Active. Besides, the outcome in the assay with Enterococcus faecalis, in the assay on Staphylococcus aureus, in the assay on Escherichia coli and with Pseudomonas aeruginosa was inactive.
Consider `CC(C)=C/C=C\[C@H](C)[C@H]1CC[C@]2(C)C[C@H]3C4=C(CC[C@@H]12)C(=O)N(CCO)[C@@H]4C[C@@]3(C)O`, for which the result in the assay with Streptococcus agalactiae [2] and in the assay on Streptococcus agalactiae [3] was Active. In addition, in the assay on Streptococcus agalactiae [1], the MIC came to 66 µM (≈ 28.2 µg/mL). Also, the outcome with Enterococcus faecalis, in the assay on Staphylococcus aureus, in the assay on Escherichia coli and with Pseudomonas aeruginosa was inactive.
Consider `C/C(=C\CC[C@H](C)[C@H]1CC[C@]2(C)C[C@H]3C4=C(CC[C@@H]12)C(=O)N(CCO)[C@@H]4C[C@@]3(C)O)CO`, for which the outcome in the assay with Streptococcus agalactiae [1], with Enterococcus faecalis, in the assay on Staphylococcus aureus, with Escherichia coli and with Pseudomonas aeruginosa was inactive.
`CNC(C)[C@@H]1CC[C@@H](N)[C@@H](O[C@H]2[C@H](O)[C@@H](O[C@H]3OC[C@](C)(O)[C@H](NC)[C@H]3O)[C@H](N)C[C@@H]2N)O1.CN[C@@H]1[C@@H](O)[C@@H](O[C@@H]2[C@@H](O)[C@H](O[C@H]3O[C@H](C(C)N)CC[C@H]3N)[C@@H](N)C[C@H]2N)OC[C@]1(C)O.CN[C@@H]1[C@@H](O)[C@@H](O[C@@H]2[C@@H](O)[C@H](O[C@H]3O[C@H](CN)CC[C@H]3N)[C@@H](N)C[C@H]2N)OC[C@]1(C)O` (stereo partly specified) displayed an MIC against Streptococcus agalactiae [1] of 3 µM.
In the case of `CC(CCC[C@H](C)[C@H]1CC[C@]2(C)C[C@H]3C4=C(CC[C@@H]12)C(=O)N(CCO)[C@@H]4C[C@@]3(C)O)C(=O)O` (stereo partly specified), the result with Streptococcus agalactiae [1], in the assay on Enterococcus faecalis, in the assay on Staphylococcus aureus, with Escherichia coli and in the assay on Pseudomonas aeruginosa was inactive.
Consider `CC(CO)CCC[C@H](C)[C@H]1CC[C@]2(C)C[C@H]3C4=C(CC[C@@H]12)C(=O)N(CCO)[C@@H]4C[C@@]3(C)O` (stereo partly specified), for which the outcome in the assay with Streptococcus agalactiae [1], in the assay on Enterococcus faecalis, in the assay with Staphylococcus aureus, in the assay with Escherichia coli and with Pseudomonas aeruginosa was inactive.
Consider `CC(C)=CCC[C@H](C)[C@H]1CC[C@]2(C)C[C@H]3[C@@H]4[C@H](CC[C@@H]12)C(=O)N1CCOC41C[C@@]3(C)O` (stereo partly specified), for which the result in the assay with Streptococcus agalactiae [1], in the assay with Enterococcus faecalis, with Staphylococcus aureus, in the assay on Escherichia coli and with Pseudomonas aeruginosa was inactive.

The record behind these values is ChEMBL document CHEMBL6121061, “Metabolomics-Guided Discovery of Bipolarolides H-O, New Ophiobolin-Type Sesterterpenes with Antibacterial Activity from the Marine-Derived Fungus Uzbekistanica storfjordensis sp. nov” (2025).
